Data published in ChEMBL document CHEMBL4000247, “Carbonic anhydrases activation with 3-amino-1H-1,2,4-triazole-1-carboxamides: Discovery of subnanomolar isoform II activators” (Bioorg Med Chem, 2017).

Tests used:
[1] = target: Carbonic anhydrase 2 (Homo sapiens) (UniProt P00918); assay: Activation of recombinant human carbonic anhydrase 2 incubated for 15 mins prior to testing by stopped flow CO2 hydrase assay
Summary of the method: (§1)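 CO2 hydration followed 5–10 s in stopped-flow instrument; phenol red 0.2 mM read at 557 nm; 10 mM HEPES pH 7.4, 0.1 M NaClO4 for ionic strength; saturated CO2 solutions in water at 25°C as substrate. Activator stocks 10 mM in assay buffer, diluted down to 0.01 nM; enzyme and activator preincubated 15 min at room temperature. Activation constant from competitive steady-state equation.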

[2] = target: Carbonic anhydrase 1 (Homo sapiens) (UniProt P00915); assay: Activation of recombinant human carbonic anhydrase 1 incubated for 15 mins prior to testing by stopped flow CO2 hydrase assay; summary of the method: as §1
Carbonic anhydrase 1 (Homo sapiens), sequence (P00915 2-261 limits assumed): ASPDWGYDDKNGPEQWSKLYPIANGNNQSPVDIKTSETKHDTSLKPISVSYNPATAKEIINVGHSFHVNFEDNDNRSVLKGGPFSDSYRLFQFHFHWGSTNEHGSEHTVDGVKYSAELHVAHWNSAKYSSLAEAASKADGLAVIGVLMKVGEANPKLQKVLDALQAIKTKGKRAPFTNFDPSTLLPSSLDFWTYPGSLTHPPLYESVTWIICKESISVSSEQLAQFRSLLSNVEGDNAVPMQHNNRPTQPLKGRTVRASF

| SMILES | KA [1] [nM] | KA [2] [nM] |
| --- | --- | --- |
| COc1cc(-c2ccc(NC(=O)n3cnc(N)n3)c(OC)c2)ccc1NC(=O)n1cnc(N)n1 | 1680 | 637 |
| Nc1ncn(C(=O)NCCCCCCCCNC(=O)n2cnc(N)n2)n1 | 65 | 11.1 |
| Nc1ncn(C(=O)NCCCCCCCCCCCCNC(=O)n2cnc(N)n2)n1 | 79 | 982 |
| Nc1ncn(C(=O)Nc2ccc(Cc3ccc(NC(=O)n4cnc(N)n4)cc3)cc2)n1 | 0.05 | 0.94 |
| Nc1ncn(C(=O)NCCCCCCNC(=O)n2cnc(N)n2)n1 | 14.6 | 42 |
| CCCCCCNC(=O)n1cnc(N)n1 | 345 | 123 |
| Nc1ncn(C(=O)Nc2ccc(-c3ccc(NC(=O)n4cnc(N)n4)cc3)cc2)n1 | 14.1 | 0.81 |
| Nc1ncn(C(=O)NCCCCNC(=O)n2cnc(N)n2)n1 | 91 | 74 |
| Cc1ccc(NC(=O)n2cnc(N)n2)cc1NC(=O)n1cnc(N)n1 | 826 | 4.2 |
| Nc1ncn(C(=O)Nc2ccc(NC(=O)n3cnc(N)n3)cc2)n1 | 0.12 | 65 |
| CC1(C)CC(NC(=O)n2cnc(N)n2)CC(C)(CNC(=O)n2cnc(N)n2)C1 (stereo not drawn) | 1570 | 993 |
| CCCCCCCCCCCCCCCCCCNC(=O)n1cnc(N)n1 | 1680 | 987 |
| O=C(O)c1ncn(C(=O)NCCCCCCNC(=O)n2cnc(C(=O)O)n2)n1 | 6700 | 13.7 |
| CCCCNC(=O)n1cnc(N)n1 | 1.7 | 6.1 |
